Data set [1] can be described thus: Tmax in Sprague-Dawley rat at 250 mg/kg, po administered via gavage after 24 hrs using HPMC formulation by LC-MS/MS analysis. The format is ADME, organism-based. The conditions noted are these: in vivo. Summed up:
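Single oral gavage of a 5% HPMC suspension at 125, 250, 500 or 1000 mg/kg to male Sprague Dawley rats, 3 per group. Plasma was sampled at 6 time points from 0.5 to 24 h.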

The nature of data set [2]: AUC (infinity) in Sprague-Dawley rat at 0.5 mg/kg, iv or 2.5 mg/kg, po using 1:1 PEG-400/water formulation by LC-MS/MS analysis. The format is ADME, organism-based. Set-up: dose 2.5 mg/kg. The settings on record: in vivo. The essentials:
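Rat IV/PO PK at 0.5 mg/kg IV and 2.5 mg/kg PO, dosed in 1:1 PEG400/water, n=3.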

Data set [3] in a line: Half life in dog at 0.5 mg/kg, po by LC-MS/MS analysis. The data set is classed as ADME, organism-based, Canis lupus familiaris. The settings on record: in vivo.
A short description of data set [4]: Drug level in Sprague-Dawley rat brain cerebellum at 0.03 mg/kg, iv after 5 min by LC-MS/MS analysis. The format is ADME, organism-based. The settings on record: read-out: Drug uptake. Summed up:
(§1)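 Single i.v. dose of 0.03 mg/kg in 50% (w/v) PEG/water, pH 7.4; rats n=3 per group, killed at 5, 10, 30, 60 and 120 min. Cerebellum, cortex, striatum and hippocampus dissected, weighed and homogenized; drug quantified by LC-MS/MS and normalized to tissue weight. P<0.05 taken as significant versus cerebellum.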

A short description of data set [5]: Half life in mouse at 0.5 mg/kg, iv by LC-MS/MS analysis. The format is ADME, organism-based. The settings on record: in vivo.
Data set [6] can be described thus: Oral bioavailability in Sprague-Dawley rat at 2.5 mg/kg using 1:1 PEG-400/water formulation by LC-MS/MS analysis. The data set is classed as ADME, organism-based. The settings on record: in vivo. The essentials: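 Rats dosed 0.5 mg/kg i.v. and 2.5 mg/kg p.o., n=3 ± SD. Default vehicle is 20% HP-β-CD; one PK set used 1:1 PEG400/water and another 30% SBE-β-CD.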

The next data set addresses T1, Cytochrome P450 2C8 (Homo sapiens, UniProt P10632).
T1 sequence (P10632 whole entry): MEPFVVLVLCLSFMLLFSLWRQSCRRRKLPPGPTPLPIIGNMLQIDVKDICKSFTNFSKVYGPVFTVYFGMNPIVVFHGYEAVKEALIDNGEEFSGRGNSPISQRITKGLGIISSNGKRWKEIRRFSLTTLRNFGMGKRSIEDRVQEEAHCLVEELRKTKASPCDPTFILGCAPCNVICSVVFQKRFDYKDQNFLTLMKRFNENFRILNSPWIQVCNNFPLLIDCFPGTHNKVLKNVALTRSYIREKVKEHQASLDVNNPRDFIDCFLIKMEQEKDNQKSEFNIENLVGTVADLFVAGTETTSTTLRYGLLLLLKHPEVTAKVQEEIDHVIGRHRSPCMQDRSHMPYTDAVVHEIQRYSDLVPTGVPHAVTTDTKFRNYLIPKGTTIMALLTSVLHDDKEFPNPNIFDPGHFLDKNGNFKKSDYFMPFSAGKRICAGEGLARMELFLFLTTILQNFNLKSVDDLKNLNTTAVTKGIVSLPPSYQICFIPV
As to the kind of experiment: Inhibition of CYP2C8 in human liver microsomes using amodiaquine as substrate measured after 15 mins by LC-MS/MS analysis. The format is ADME. Summed up:
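Human liver microsomes incubated with isoform-specific probe substrates and the test compound at concentrations up to 20 µM. IC50 derived from inhibition of metabolite formation; mean of two independent experiments, with known specific inhibitors as positive controls.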
(Liver microsomes are vesicles of endoplasmic reticulum, rich in cytochrome P450 enzymes.)

The nature of data set [7]: Negative allosteric modulation of human GluN1a/GluN2C receptor expressed in CHO cells assessed as inhibition of glutamate and glycine-induced calcium flux preincubated for 5 mins followed by glutamate and glycine addition and measured after 5 mins by calcium 5 dye based FLIPR assay. The format is cell-based. Summed up:
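Tet-On CHO T-Rex cells expressing hGluN1a with GluN2A, 2B, 2C or 2D, plated at 20,000 cells/well and induced 24 h before the assay in the presence of ketamine. Cells loaded 1 h at room temperature with Calcium 5 dye, pH 7.4 HEPES buffer. Compound added 5 min, then glutamate (~EC80) plus 10 µM glycine for 5 min; FLIPR fluorescence normalized to control wells. Three independent runs in duplicate (two for some).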
(Calcium assays in cells follow changes in intracellular calcium, usually with a dye or a luminescent sensor.)

The nature of data set [8]: Cmax in Sprague-Dawley rat at 500 mg/kg/day, po administered as nanosuspension measured for 14 days measured post last dose by LC-MS/MS analysis. The data set is classed as ADME, organism-based. Set-up: route oral, time 14 day, dose 500 mg/kg/day. The conditions noted are these: in vivo. The essentials:
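Repeated daily oral dosing of the nanosuspension to rats for 14 days, up to 500 mg/kg/day.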

The nature of data set [9]: Ratio of Cmax in Sprague-Dawley rat at 250 mg/kg, po administered via gavage after 24 hrs using nanosuspension formulation by LC-MS/MS analysis to EC70 for ex vivo receptor occupancy at GluN2B in po dosed Sprague-Dawley rat assessed as 3-[3H] 1-(azetidin-1-yl)-2-[6-(4-fluoro-3-methyl-phenyl)pyrrolo[3,2-b]pyridin-1-yl]-ethanone labelling. The data set is classed as ADME, organism-based.

Data set [10] is described as follows: Solubility of compound in 50% polyethylene glycol 400. The format is physicochemical. Summed up: (§2)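 Solubility of the compound assessed in dosing excipients, including 30% SBE-β-CD, 50% PEG-400 and 20% HP-β-CD. The aim was a solution usable for rat dosing; the 20% HP-β-CD formulation was checked for a 0.1 mg/mL solution to support a 0.5 mg/kg dose.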
Data set [11] in a line: Intrinsic clearance in cynomolgus monkey liver microsomes at 1 uM after 5 to 60 mins in presence of NADPH by LC-MS/MS analysis. The format is ADME, Macaca fascicularis, Microsome. The settings on record: time 5-60 min, read-out: CLH.
Data set [12] is described as follows: Tmax in Sprague-Dawley rat at 500 mg/kg, po administered via gavage after 24 hrs using nanosuspension formulation by LC-MS/MS analysis. The format is ADME, organism-based. The conditions noted are these: in vivo. Summed up: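 Single oral gavage of a nanosuspension (API:polymer 4:1), diluted with vehicle on the dosing day, at 100, 250 or 500 mg/kg to male Sprague Dawley rats, 3 per dose. Plasma was sampled from 0.5 to 24 h.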

Data set [13] in a line: AUC (infinity) in monkey at 0.5 mg/kg, po by LC-MS/MS analysis. The settings on record: rhesus monkey, in vivo. More on the design: route oral, time infinity, dose 0.5 mg/kg. The format is ADME, organism-based, Macaca mulatta.
The nature of data set [14]: Drug level in Sprague-Dawley rat brain hippocampus at 0.03 mg/kg, iv after 120 min by LC-MS/MS analysis. The data set is classed as ADME, organism-based. The conditions noted are these: read-out: Drug uptake. Summed up:
as §1

Data set [15] can be described thus: Solubility of compound in 30% sulfobutylether-beta-cyclodextrin. The format is physicochemical. Summed up: as §2
A short description of data set [16]: Cmax in Sprague-Dawley rat at 2.5 mg/kg, po by LC-MS/MS analysis. The format is ADME, organism-based. More on the design: route oral, dose 2.5 mg/kg. The settings on record: in vivo. The essentials:
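Rat PK with IV and PO dosing, n=3. The usual doses were 0.5 mg/kg IV and 2.5 mg/kg PO in 20% HP-β-CD. One compound was instead given at 0.1 mg/kg IV and 0.5 mg/kg PO.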

A short description of data set [17]: Solubility of compound in phosphate buffer at pH 2 measured after 3 days. The data set is classed as physicochemical. The settings on record: time 3 day. The essentials:
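Solubility in aqueous buffer at pH 2 and pH 7, and in simulated gastric and intestinal fluids.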

Data set [18] can be described thus: Ex vivo receptor occupancy at GluN2B in Sprague-Dawley rat assessed as 3-[3H] 1-(azetidin-1-yl)-2-[6-(4-fluoro-3-methyl-phenyl)pyrrolo[3,2-b]pyridin-1-yl]-ethanone labelling at 3 mg/kg, po measured after 2 hrs by autoradiography. The format is functional. The essentials:
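Rats dosed orally at 3 mg/kg in 20% HP-β-CD; brains taken at 0.5, 2 and 6 h. Ex vivo autoradiography of brain slices with the ³H pyrrolo[3,2-b]pyridine GluN2B tracer. Labelling expressed relative to matching brain areas of vehicle-treated animals; n=2, ± SEM.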

Some results are limits rather than exact numbers.

Usually Tmax stands for the time from dosing to the highest level. Broadly, the AUC(0-inf) is total exposure, with the tail of the curve extrapolated. Broadly, the half-life is how long it takes for the measured level to halve. Broadly, the IC50 is the concentration at which inhibition is half-maximal. The Cmax is the highest concentration seen after dosing. For orientation: solubility means the concentration that dissolves in the medium under given conditions. `Cn1c(=O)n(CC(=O)N2CCC2)c2cc(-c3ccc(C(F)(F)F)s3)cnc21`: the Tmax was 2.7 h in [1] and 3.3 h in data set [12]. Also, the figures for the AUC(0-inf) in data set [2] and in data set [13] were 1830 ng·h/mL and 385 ng·h/mL, respectively. Also, the half-life in [3] was 0.7 h; in data set [5], 0.9 h. The concentration at 5 min in [4] is 19.3 ng/mL. Further, the bioavailability in data set [6] stood at 132%. Besides, the results for the half-maximal inhibitory concentration (IC50) (at Cytochrome P450 2C8; in data set [7]) were more than 50 µM and more than 10 µM, respectively. The Cmax in [8] is 21700 ng/mL; in data set [16] it was 479 ng/mL. In addition, the Ratio in data set [9] was 17. Also, the solubility in data set [10] and in [15] was less than 1000 µg/mL each time. Also, the microsomal CLint at 1 µM in data set [11] was found to be 16.6 µL/min/mg. Also, the concentration at 2 h in [14] was found to be 10.1 ng/mL. For the same compound, the solubility at 72 h in data set [17] was less than 4 µM. Moreover, in data set [18], the Occ is 76%.

The record behind these values is ChEMBL document CHEMBL4725355, “Design, Synthesis, and Preclinical Evaluation of 3-Methyl-6-(5-thiophenyl)-1,3-dihydro-imidazo[4,5-b]pyridin-2-ones as Selective GluN2B Negative Allosteric Modulators for the Treatment of Mood Disorders” (J Med Chem, 2020).
